Test results from publication PMC7596007 (Cell, 2020).

Legend:
[1] = test system: cardiovascular and respiratory functions of rats; assay: Non-invasive measurement of cardiovascular and respiratory functions; format: in vivo; conditions: rat
Summary of the method: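 Anaesthetised rats had the neck trimmed for a size-matched collar sensor of a non-invasive pulse oximeter. Recorded heart rate, pulse distention (local blood flow), breath rate and oxygen saturation after test compound or SBECD vehicle. Monitored 60-600 min; maximal signal deflection taken; 1-4 animals per dose.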

smooth muscle myosin-2 = smooth muscle myosin-2 (Gallus gallus, UniProt P10587); assay: Actin-activated steady-state ATPase inhibition, smooth muscle myosin; format: biochemical, chicken; conditions: even at extremely high concentrations
Summary of the method: (§1)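 Steady-state actin-activated ATPase measured by NADH-PK/LDH coupled assay at 25°C for 15 min. Buffer: 10 mM MOPS pH 7.0, 4 mM MgCl2, 2 mM β-mercaptoethanol, with 0.5 mM ATP, 25 μM F-actin, 1 mM PEP, 200 μM NADH and 2% PK/LDH. NADH decrease followed at 340 nm; activity taken from linear regression of absorbance over time. Inhibitor added at varied concentrations in DMSO (1% final).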

[2] = test system: skeletal myosin samples from m.soleus; assay: Actin-activated ATPase inhibition, human m. soleus biopsy myosin; format: biochemical; conditions: patient-derived biopsy; 28% fast isoforms
[3] = test system: human adult dermal fibroblast (hDFa); assay: CyQUANT LDH Cytotoxicity assay, dermal fibroblasts; format: cell-based; conditions: 20 μM and 50 μM, 48 and 120 hours
Summary of the method: (§2)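 LDH release (CyQUANT kit, per manufacturer) from human adult dermal and lung fibroblasts. Cells exposed to 20 or 50 μM test compound for 48 and 120 h.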

NM2B = NM2B (Homo sapiens, UniProt P35580); assay: Actin-activated steady-state ATPase inhibition, NM2B; format: biochemical; conditions: even at extremely high concentrations
Summary of the method: as §1

TA100 = assay: Ames MPF reverse mutagenicity assay, TA100; format: cell-based, S.typhimurium; conditions: absence and presence of rat liver S9 fraction
Summary of the method: (§3)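 Ames MPF reverse mutagenicity run per kit instructions on Salmonella TA98 and TA100. Each strain tested without and with phenobarbital/β-naphthoflavone-induced rat liver S9 fraction.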

[4] = test system: spastic rats after pyramidal tract lesion; assay: Spastic cerebral palsy rat model, cylinder assay; format: in vivo; conditions: Rat-B and C, three and five hours after oral 20 mg/kg treatment
484 kinases = assay: SelectScreen Kinase Profiling panel; format: biochemical, human; conditions: 5 μM
Summary of the method: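 Outsourced SelectScreen panel of wild-type and common mutant human kinases; test compound at 5 μM. Mean ± SEM, n = 2.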

[5] = target: β-cardiac myosin isolated from human heart left ventricle (Homo sapiens, UniProt P12883); assay: Actin-activated ATPase inhibition, human heart left ventricle myosin; format: biochemical
Summary of the method: as §1

Caco-2 = Caco-2 permeability assay; format: in vitro ADME; conditions: faster transfer in the absorptive direction over the excretive direction
Summary of the method: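 Outsourced Caco-2 permeability, measured apical-to-basolateral and basolateral-to-apical, in the presence of two transporter inhibitors. Mean ± SD, n = 2.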

[6] = test system: 23 human hormone nuclear receptors (HNR); assay: SelectScreen Nuclear Receptor Profiling; format: binding; conditions: 5 μM; 23 receptors
Summary of the method: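 Outsourced SelectScreen binding profile on 23 human hormone nuclear receptors; test compound at 5 μM. Mean ± SEM, n = 2.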

TA98 = assay: Ames MPF reverse mutagenicity assay, TA98; format: cell-based, S.typhimurium; conditions: absence and presence of rat liver S9 fraction
Summary of the method: as §3

hERG potassium channel = hERG potassium channel (Homo sapiens, UniProt Q12809); assay: Predictor hERG Fluorescence Polarization Assay; format: binding; conditions: up to 5 μM
Summary of the method: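 Outsourced hERG fluorescence-polarisation binding assay, test compound up to 5 μM. Mean ± SEM, n = 2.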

[7] = Concentration measurement from tissue samples; format: in vivo; conditions: rat
Summary of the method: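 Male Wistar rats (200-250 g) dosed i.p. or orally, over-anaesthetised; tissues collected and frozen at −80°C. Extracts chloroform-dried, taken up in 50/50 water-acetonitrile, sonicated, centrifuged, then ultracentrifuged (60,000 rpm, 10°C, 60 min). HPLC-MS on RP-18 column, isocratic 50% H2O (0.1% TFA)/50% ACN (0.09% TFA), 0.5 ml/min. Quantified from 400 nm peak area against a calibration curve.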

[8] = target: expressed human β-cardiac myosin (Homo sapiens, UniProt P12883); assay: Actin-activated steady-state ATPase inhibition, expressed human β-cardiac myosin; format: biochemical
Summary of the method: as §1

[9] = target: human non-muscle myosin-2C (NM2C) (Homo sapiens, UniProt Q7Z406); assay: Actin-activated steady-state ATPase inhibition, NM2C wild type; format: biochemical; conditions: wild-type form
Summary of the method: as §1

[10] = test system: skeletal myosin samples from m.vastus lateralis; assay: Actin-activated ATPase inhibition, human m. vastus lateralis biopsy myosin; format: biochemical; conditions: patient-derived biopsies; 56% fast isoforms
[11] = test system: 186 different human G-protein-coupled-receptors (GPCRs); assay: gpcrMAX panel; format: cell-based; conditions: 5 μM; 186 GPCRs
Summary of the method: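 gpcrMAX service panel of 186 human GPCRs from 60 families, read in both agonist and inhibition modes; test compound at 5 μM. Mean ± SEM, n = 2.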

[12] = test system: spastic rats after pyramidal tract lesion; assay: Spastic cerebral palsy rat model, open-field gait analysis; format: in vivo; conditions: for ratio of left turns: Rat-A, 15% before
Summary of the method: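 Spasticity induced in rats by stereotaxic injection of 15 μl ethanol into the left pyramidal tract (ML −0.8, AP −10, DV 9.7 mm from dura). Rats filmed for 15 min in an 80×80 cm open field with transparent floor, with deep-learning 3D paw tracking. Gait parameters Z-scored and run through PCA. Falls and cramps normalised to distance. Oral 15 or 20 mg/kg; recorded before and 1-21 h after dosing.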

NM2A = NM2A (Homo sapiens, UniProt P35579); assay: Actin-activated steady-state ATPase inhibition, NM2A; format: biochemical; conditions: even at extremely high concentrations
Summary of the method: as §1

[13] = target: slow skeletal/β-cardiac myosin isolated from left ventricle of porcine heart (Sus scrofa, UniProt P79293); assay: Actin-activated steady-state ATPase inhibition, porcine cardiac myosin; format: biochemical; conditions: even at extremely high concentrations
[14] = test system: rat hindleg isometric force; assay: Isometric force measurement of rat hindleg; format: in vivo
[15] = target: fast skeletal myosin-2 isoforms isolated from rabbit psoas muscle (Oryctolagus cuniculus, UniProt Q28641); assay: Actin-activated steady-state ATPase inhibition, rabbit psoas skeletal myosin; format: biochemical
Summary of the method: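 Rabbit psoas S1 made by α-chymotrypsin digestion (0.25 mg/ml, 10 min, 25°C), stopped with 3 mM PMSF, then purified on MonoS. Assayed by NADH-PK/LDH coupled ATPase at 25°C for 15 min: 0.5 mM ATP, 25 μM F-actin, 10 mM MOPS pH 7.0, 4 mM MgCl2. Rate read at 340 nm by linear regression; inhibitor at varied concentrations, 1% DMSO.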

NM2C^F490L variant = NM2C^F490L variant (Homo sapiens, UniProt Q7Z406, F490L); assay: Actin-activated steady-state ATPase inhibition, NM2C F490L variant; format: biochemical; conditions: expressed variant
Summary of the method: as §1

[16] = test system: human adult lung (hLFa) fibroblast; assay: CyQUANT LDH Cytotoxicity assay, lung fibroblasts; format: cell-based; conditions: 20 μM and 50 μM, 48 and 120 hours
Summary of the method: as §2

Chain of β-cardiac myosin isolated from human heart left ventricle (P12883 85-778 limits assumed): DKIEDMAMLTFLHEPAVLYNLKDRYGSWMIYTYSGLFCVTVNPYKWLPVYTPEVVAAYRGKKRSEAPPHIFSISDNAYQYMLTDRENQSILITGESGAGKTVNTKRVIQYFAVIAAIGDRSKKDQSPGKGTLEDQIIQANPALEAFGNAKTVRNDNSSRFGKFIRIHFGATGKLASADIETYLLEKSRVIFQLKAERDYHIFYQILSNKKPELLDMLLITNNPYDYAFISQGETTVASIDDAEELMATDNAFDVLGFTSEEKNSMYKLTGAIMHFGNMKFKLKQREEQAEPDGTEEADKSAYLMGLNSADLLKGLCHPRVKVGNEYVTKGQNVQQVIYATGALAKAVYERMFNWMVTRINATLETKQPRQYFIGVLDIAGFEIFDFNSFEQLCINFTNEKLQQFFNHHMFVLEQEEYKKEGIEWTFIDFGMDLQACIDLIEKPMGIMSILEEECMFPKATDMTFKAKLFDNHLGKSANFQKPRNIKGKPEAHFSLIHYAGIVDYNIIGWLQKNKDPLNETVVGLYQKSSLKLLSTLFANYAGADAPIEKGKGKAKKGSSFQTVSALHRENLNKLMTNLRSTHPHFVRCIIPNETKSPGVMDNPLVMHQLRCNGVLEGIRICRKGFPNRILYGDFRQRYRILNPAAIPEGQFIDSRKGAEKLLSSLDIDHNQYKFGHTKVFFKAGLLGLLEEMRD
Chain of β-cardiac myosin isolated from human heart left ventricle (P08590 whole entry partner): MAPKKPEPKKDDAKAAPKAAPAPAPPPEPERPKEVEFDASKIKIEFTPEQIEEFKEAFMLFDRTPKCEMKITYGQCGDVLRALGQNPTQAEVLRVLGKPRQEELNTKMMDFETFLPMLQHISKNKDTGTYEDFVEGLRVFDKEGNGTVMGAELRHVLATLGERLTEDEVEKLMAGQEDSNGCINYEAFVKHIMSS
Chain of expressed human β-cardiac myosin (P12883 85-778 limits assumed): as the sequence (P12883 85-778 limits assumed) above
Chain of expressed human β-cardiac myosin (P08590 whole entry partner): as the sequence (P08590 whole entry partner) above
Chain of NM2C^F490L variant (Q7Z406 1-799 F490L): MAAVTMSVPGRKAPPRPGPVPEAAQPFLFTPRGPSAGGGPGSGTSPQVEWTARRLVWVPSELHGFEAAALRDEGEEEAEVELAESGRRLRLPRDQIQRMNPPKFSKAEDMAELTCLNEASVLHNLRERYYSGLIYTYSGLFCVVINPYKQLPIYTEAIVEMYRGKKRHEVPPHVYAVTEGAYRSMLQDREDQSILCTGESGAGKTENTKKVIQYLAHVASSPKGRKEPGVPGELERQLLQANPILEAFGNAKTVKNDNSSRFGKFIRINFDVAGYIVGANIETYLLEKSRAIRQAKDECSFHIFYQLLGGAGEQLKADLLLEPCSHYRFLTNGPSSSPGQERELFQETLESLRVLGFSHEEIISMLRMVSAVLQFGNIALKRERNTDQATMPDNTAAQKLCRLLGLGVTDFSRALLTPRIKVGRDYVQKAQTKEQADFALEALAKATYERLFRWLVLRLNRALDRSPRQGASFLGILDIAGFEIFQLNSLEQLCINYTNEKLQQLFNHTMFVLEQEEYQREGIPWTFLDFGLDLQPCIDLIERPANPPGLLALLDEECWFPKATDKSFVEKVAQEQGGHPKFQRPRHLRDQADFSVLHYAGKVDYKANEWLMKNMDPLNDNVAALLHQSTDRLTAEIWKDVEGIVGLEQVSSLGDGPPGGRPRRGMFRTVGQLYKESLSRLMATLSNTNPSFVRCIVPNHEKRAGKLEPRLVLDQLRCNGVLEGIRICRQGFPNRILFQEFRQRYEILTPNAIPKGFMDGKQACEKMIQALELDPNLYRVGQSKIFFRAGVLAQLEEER
Chain of hERG potassium channel (Q12809 whole entry): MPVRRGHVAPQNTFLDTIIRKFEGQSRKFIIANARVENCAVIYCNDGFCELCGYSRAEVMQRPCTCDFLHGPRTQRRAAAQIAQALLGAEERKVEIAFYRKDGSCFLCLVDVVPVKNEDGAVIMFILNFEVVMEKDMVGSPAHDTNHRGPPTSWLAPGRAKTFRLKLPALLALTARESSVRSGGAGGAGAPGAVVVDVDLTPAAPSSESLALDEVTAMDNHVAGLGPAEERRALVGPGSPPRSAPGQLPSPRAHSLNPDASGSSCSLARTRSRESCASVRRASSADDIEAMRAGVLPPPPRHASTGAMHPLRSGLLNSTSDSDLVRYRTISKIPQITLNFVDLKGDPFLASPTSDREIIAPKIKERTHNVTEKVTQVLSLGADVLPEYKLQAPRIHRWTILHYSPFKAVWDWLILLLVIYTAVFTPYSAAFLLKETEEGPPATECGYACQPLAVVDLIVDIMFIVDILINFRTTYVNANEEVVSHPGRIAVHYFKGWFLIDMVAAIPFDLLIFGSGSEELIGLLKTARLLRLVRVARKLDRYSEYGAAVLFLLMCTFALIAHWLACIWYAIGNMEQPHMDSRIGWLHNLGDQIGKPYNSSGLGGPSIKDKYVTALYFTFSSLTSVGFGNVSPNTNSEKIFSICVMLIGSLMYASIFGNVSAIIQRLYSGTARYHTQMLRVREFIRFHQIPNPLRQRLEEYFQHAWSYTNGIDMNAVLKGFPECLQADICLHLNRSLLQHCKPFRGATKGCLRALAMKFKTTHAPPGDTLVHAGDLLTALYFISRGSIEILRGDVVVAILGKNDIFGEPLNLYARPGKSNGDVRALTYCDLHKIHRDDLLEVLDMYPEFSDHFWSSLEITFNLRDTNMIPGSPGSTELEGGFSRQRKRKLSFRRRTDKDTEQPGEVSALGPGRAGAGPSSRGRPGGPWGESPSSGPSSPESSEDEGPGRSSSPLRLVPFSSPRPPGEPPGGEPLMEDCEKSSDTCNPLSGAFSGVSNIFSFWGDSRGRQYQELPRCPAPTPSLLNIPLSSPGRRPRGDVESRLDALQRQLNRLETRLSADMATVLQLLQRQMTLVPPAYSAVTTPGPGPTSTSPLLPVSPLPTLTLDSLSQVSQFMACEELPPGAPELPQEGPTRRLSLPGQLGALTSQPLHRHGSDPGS
Chain of human non-muscle myosin-2C (NM2C) (Q7Z406 1-799): as the sequence (Q7Z406 1-799 F490L) above, with L490F counted along it
Chain of smooth muscle myosin-2 (P10587 84-789 limits assumed): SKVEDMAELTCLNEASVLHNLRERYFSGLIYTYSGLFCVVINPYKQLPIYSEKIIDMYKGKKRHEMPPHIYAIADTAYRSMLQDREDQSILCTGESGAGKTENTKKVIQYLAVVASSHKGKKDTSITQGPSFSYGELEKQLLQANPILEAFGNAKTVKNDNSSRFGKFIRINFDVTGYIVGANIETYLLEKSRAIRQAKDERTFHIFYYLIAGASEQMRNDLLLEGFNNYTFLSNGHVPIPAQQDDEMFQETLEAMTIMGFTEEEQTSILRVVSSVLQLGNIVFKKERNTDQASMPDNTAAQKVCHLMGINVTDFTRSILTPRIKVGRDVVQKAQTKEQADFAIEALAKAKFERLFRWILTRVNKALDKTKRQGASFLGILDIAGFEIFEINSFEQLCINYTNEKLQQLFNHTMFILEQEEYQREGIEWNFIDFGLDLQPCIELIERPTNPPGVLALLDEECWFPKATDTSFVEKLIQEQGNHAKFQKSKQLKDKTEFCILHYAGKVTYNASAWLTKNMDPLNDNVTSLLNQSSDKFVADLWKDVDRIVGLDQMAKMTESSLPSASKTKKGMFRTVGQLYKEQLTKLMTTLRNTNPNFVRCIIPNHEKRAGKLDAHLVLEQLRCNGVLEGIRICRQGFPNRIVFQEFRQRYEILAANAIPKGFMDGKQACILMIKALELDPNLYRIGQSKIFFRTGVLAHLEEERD
Chain of smooth muscle myosin-2 (P02607 whole entry partner): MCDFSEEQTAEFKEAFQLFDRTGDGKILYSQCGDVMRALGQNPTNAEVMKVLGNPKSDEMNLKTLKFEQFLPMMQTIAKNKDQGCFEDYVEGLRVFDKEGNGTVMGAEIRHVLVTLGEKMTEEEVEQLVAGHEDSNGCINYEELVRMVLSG
Chain of fast skeletal myosin-2 isoforms isolated from rabbit psoas muscle (Q28641 1-813): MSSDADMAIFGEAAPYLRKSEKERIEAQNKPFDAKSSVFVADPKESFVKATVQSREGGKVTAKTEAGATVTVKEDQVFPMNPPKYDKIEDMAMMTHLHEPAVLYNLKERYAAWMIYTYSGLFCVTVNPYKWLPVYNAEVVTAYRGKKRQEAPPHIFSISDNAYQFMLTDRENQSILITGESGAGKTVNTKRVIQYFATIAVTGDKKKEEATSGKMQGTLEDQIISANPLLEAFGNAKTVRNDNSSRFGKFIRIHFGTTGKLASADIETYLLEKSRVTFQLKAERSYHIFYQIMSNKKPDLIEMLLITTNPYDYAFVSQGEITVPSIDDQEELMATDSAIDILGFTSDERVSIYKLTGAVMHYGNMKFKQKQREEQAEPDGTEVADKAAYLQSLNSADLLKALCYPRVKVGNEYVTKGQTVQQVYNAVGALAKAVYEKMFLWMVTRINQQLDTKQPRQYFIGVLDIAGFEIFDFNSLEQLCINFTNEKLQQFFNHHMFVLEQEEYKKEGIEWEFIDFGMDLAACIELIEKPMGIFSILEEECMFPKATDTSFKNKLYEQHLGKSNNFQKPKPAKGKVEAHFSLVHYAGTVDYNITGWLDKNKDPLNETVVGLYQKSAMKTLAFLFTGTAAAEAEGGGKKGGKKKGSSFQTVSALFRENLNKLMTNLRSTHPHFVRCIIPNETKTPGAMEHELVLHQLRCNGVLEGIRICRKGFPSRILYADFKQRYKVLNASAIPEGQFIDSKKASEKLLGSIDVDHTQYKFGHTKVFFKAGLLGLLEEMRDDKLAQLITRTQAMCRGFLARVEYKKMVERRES
Chain of fast skeletal myosin-2 isoforms isolated from rabbit psoas muscle (P02602 52-192 partner): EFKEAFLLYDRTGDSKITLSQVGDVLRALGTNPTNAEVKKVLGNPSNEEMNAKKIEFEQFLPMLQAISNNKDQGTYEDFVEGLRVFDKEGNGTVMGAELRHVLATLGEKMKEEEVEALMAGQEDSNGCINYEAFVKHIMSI

Cc1ccc2c(c1)C(=O)[C@]1(O)CCN(c3ccc(N)cc3)C1=N2 [AmBleb, para-aminoblebbistatin, reference compound]
time to death due to heart failure ([1]; 16 mg/kg): ≤ 15 min

Cc1cc2c(s1)N=C1N(c3ccc(N4CCOCC4)cc3)CC[C@@]1(O)C2=O [MPH-220]
ATPase activity inhibition of smooth muscle myosin-2 (smooth muscle myosin-2): did not inhibit | ATPase inhibition of m.soleus myosin sample [2]: 29% | cytotoxicity (LDH) [3]: not toxic | ATPase activity inhibition of NM2B (NM2B): did not inhibit | mutagenicity, base-pair substitution (TA100) (TA100): Lack of mutagenicity | standing up in the cylinder, wall touches with both forepaws [4]: same number of events as their healthy littermates | kinase inhibition (484 kinases): ≤ 20% | ATPase inhibition of human heart left ventricle β-cardiac myosin (in words) [5]: unaffected | Caco-2 permeability (Caco-2): highly permeable | effect on cardiovascular and respiratory functions ([1]; 18 mg/kg): neither 13 mg/kg MPH-188 (H) nor 18 mg/kg MPH-220 (I) had any significant effect | cardiac and respiratory functions versus excipient control ([1]; 10-hour experiments under anesthesia): neither cardiac nor respiratory functions differed significantly | maximum decrease in heart rate and blood flow parameters ([1]; 10-hour-long anesthesia): ≤ 25% | cardiac function ([1]; concentration range effective in force relaxation): not perturbed | effect on hormone nuclear receptors [6]: remained unaffected | mutagenicity, frameshift (TA98) (TA98): Lack of mutagenicity | hERG potassium channel inhibition (hERG potassium channel): did not observe inhibition | concentration in the diaphragm [7]: much lower compared to other striated muscle samples | concentration in the liver [7]: only temporarily elevated | concentration in target muscles relative to the inhibitory constant [IC50] ([7]; after 3 hours): 10 fold | elimination from blood and other tissues ([7]; after 3 hours): completely eliminated | concentration in cardiac tissue ([7]; high doses (up to 130 mg/kg)): 3000 to 7000 nM | accumulation in skeletal muscle samples over other tissues ([7]; versus brain, heart, kidney and blood): few-fold accumulation | ATPase activity inhibition of expressed human β-cardiac myosin [8]: essentially unaffected | ATPase activity inhibition of NM2C [9]: not inhibited | ATPase inhibition of m.vastus lateralis myosin sample [10]: 70% | GPCR inhibition or activation [11]: ≤ 30% | ratio of left turns ([12]; 40 minutes after 15 mg/kg treatment): 38% | ratio of left turns ([12]; three hours after 15 mg/kg treatment): 51% | relative frequency of random falling and spontaneous cramping ([12]; Rat-C, 20 mg/kg, open field test): decreased drastically | persistence of enhanced gait functions ([12]; Rat-D, 20 mg/kg): persistent for five hours | PC1 scores (major gait component) ([12]; global PCA, 20 mg/kg oral): significantly decreased | time of maximal effect on PC1 scores ([12]; global PCA, 20 mg/kg oral): 3 h | ATPase activity inhibition of NM2A (NM2A): did not inhibit | ATPase activity inhibition of cardiac myosin [13]: did not inhibit | isometric force decrease τi.p. ([14]; 18 mg/kg, intraperitoneal injection in 200 μl DMSO, anesthetized rats): 34 min | leg phase before force decrease, corresponding to absorption ([14]; 18 mg/kg, oral in 30% SBECD): 17 min | isometric force decrease τp.o. ([14]; 18 mg/kg, orally through gavage tube in 30% SBECD, anesthetized rats): 53 min | persistence of decreased force ([14]; rat hindleg, oral treatment): more than 10 hours | ATPase inhibition of fast skeletal myosin (selectivity, in words) [15]: selective inhibition | ATPase sensitivity of NM2C F490L variant (NM2C^F490L variant): became sensitive | cytotoxicity (LDH) [16]: not toxic

Cc1ccc2c(c1)C(=O)C1(O)CCN(c3ccccc3)C1=N2 (stereo not drawn) [blebbistatin, reference compound]
ATPase activity reduction of human cardiac myosin sample ([5]; human heart left ventricle): more than 90% | ATPase activity inhibition of expressed human β-cardiac myosin [8]: completely blocked | ATPase inhibition of m.vastus lateralis myosin sample [10]: more than 90%
